Reference: ChEMBL document CHEMBL4689842, “EUbOPEN Chemogenomics Library wave 1” (2021)

Test system: Fibroblast
Experiment: Multiplex assay against human fibroblast
Assay type: toxicity, cell-based
Outline: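 Phenotypes for tubulin, mitochondrial mass and membrane permeability are expressed as per cents of healthy-nucleus cells. Cells were stained live at seeding with Hoechst33342, BioTracker Green Microtubule Cytoskeleton Dye, MitoTracker Red and Annexin V Alexa Fluor 680, then imaged after compound addition on a CQ1 microscope at 37°C and 5% CO2. Machine-learning gating in CellPathfinder separated Hoechst high-intensity objects from normal cells, divided normal cells by nuclear state (healthy, pyknosed, fragmented) and divided pyknosed cells into mitotic or apoptotic.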

[1] = 12 h, 1 µM, compound concentration 1 uM, replicate 1
[2] = 12 h, 1 µM, compound concentration 1 uM, replicate 2
[3] = 12 h, 10 µM, compound concentration 10 uM, replicate 1
[4] = 12 h, 10 µM, compound concentration 10 uM, replicate 2
[5] = 24 h, 1 µM, compound concentration 1 uM, replicate 1
[6] = 24 h, 1 µM, compound concentration 1 uM, replicate 2
[7] = 24 h, 10 µM, compound concentration 10 uM, replicate 1
[8] = 24 h, 10 µM, compound concentration 10 uM, replicate 2
[9] = 48 h, 1 µM, compound concentration 1 uM, replicate 1
[10] = 48 h, 1 µM, compound concentration 1 uM, replicate 2
[11] = 48 h, 10 µM, compound concentration 10 uM, replicate 1
[12] = 48 h, 10 µM, compound concentration 10 uM, replicate 2

C=CC(=O)Nc1cccc(C(=O)Nc2ccc(Nc3cc(-c4[nH]c(SC)nc4C)ccn3)cc2)c1
Population Apoptotic (%) [1]: 69% | Population Fragmented Nuclei (%) [1]: 23% | Population Healthy Nuclei (%) [1]: 43% | Population Hoechst High Intensity Objects (%) [1]: 11% | Population Membrane Permeable-Phenotype (%) [1]: 28% | Population Mitochondria Different-Phenotype (%) [1]: 8% | Population Mitotic Cells (%) [1]: 30% | Population Normal (%) [1]: 88% | Population Pyknosed Nuclei (%) [1]: 33% | Population Tubulin-Different-Phenotype (%) [1]: 36% | Total Cell Count [1]: 131 | Population Apoptotic (%) [2]: 0% | Population Fragmented Nuclei (%) [2]: 2% | Population Healthy Nuclei (%) [2]: 94% | Population Hoechst High Intensity Objects (%) [2]: 14% | Population Membrane Permeable-Phenotype (%) [2]: 0% | Population Mitochondria Different-Phenotype (%) [2]: 7% | Population Mitotic Cells (%) [2]: 100% | Population Normal (%) [2]: 85% | Population Pyknosed Nuclei (%) [2]: 2% | Population Tubulin-Different-Phenotype (%) [2]: 23% | Total Cell Count [2]: 112 | Population Apoptotic (%) [3]: 50% | Population Fragmented Nuclei (%) [3]: 27% | Population Healthy Nuclei (%) [3]: 50% | Population Hoechst High Intensity Objects (%) [3]: 19% | Population Membrane Permeable-Phenotype (%) [3]: 18% | Population Mitochondria Different-Phenotype (%) [3]: 13% | Population Mitotic Cells (%) [3]: 50% | Population Normal (%) [3]: 80% | Population Pyknosed Nuclei (%) [3]: 22% | Population Tubulin-Different-Phenotype (%) [3]: 29% | Total Cell Count [3]: 109 | Population Apoptotic (%) [4]: 40% | Population Fragmented Nuclei (%) [4]: 6% | Population Healthy Nuclei (%) [4]: 83% | Population Hoechst High Intensity Objects (%) [4]: 18% | Population Membrane Permeable-Phenotype (%) [4]: 7% | Population Mitochondria Different-Phenotype (%) [4]: 12% | Population Mitotic Cells (%) [4]: 60% | Population Normal (%) [4]: 81% | Population Pyknosed Nuclei (%) [4]: 10% | Population Tubulin-Different-Phenotype (%) [4]: 12% | Total Cell Count [4]: 78 | Population Apoptotic (%) [5]: 60% | Population Fragmented Nuclei (%) [5]: 20% | Population Healthy Nuclei (%) [5]: 55% | Population Hoechst High Intensity Objects (%) [5]: 13% | Population Membrane Permeable-Phenotype (%) [5]: 29% | Population Mitochondria Different-Phenotype (%) [5]: 3% | Population Mitotic Cells (%) [5]: 39% | Population Normal (%) [5]: 86% | Population Pyknosed Nuclei (%) [5]: 24% | Population Tubulin-Different-Phenotype (%) [5]: 34% | Total Cell Count [5]: 134 | Population Apoptotic (%) [6]: 37% | Population Fragmented Nuclei (%) [6]: 3% | Population Healthy Nuclei (%) [6]: 87% | Population Hoechst High Intensity Objects (%) [6]: 4% | Population Membrane Permeable-Phenotype (%) [6]: 2% | Population Mitochondria Different-Phenotype (%) [6]: 10% | Population Mitotic Cells (%) [6]: 62% | Population Normal (%) [6]: 95% | Population Pyknosed Nuclei (%) [6]: 8% | Population Tubulin-Different-Phenotype (%) [6]: 25% | Total Cell Count [6]: 122 | Population Apoptotic (%) [7]: 30% | Population Fragmented Nuclei (%) [7]: 32% | Population Healthy Nuclei (%) [7]: 43% | Population Hoechst High Intensity Objects (%) [7]: 13% | Population Membrane Permeable-Phenotype (%) [7]: 20% | Population Mitochondria Different-Phenotype (%) [7]: 4% | Population Mitotic Cells (%) [7]: 69% | Population Normal (%) [7]: 86% | Population Pyknosed Nuclei (%) [7]: 23% | Population Tubulin-Different-Phenotype (%) [7]: 30% | Total Cell Count [7]: 113 | Population Apoptotic (%) [8]: 40% | Population Fragmented Nuclei (%) [8]: 5% | Population Healthy Nuclei (%) [8]: 85% | Population Hoechst High Intensity Objects (%) [8]: 11% | Population Membrane Permeable-Phenotype (%) [8]: 8% | Population Mitochondria Different-Phenotype (%) [8]: 14% | Population Mitotic Cells (%) [8]: 60% | Population Normal (%) [8]: 88% | Population Pyknosed Nuclei (%) [8]: 9% | Population Tubulin-Different-Phenotype (%) [8]: 12% | Total Cell Count [8]: 95 | Population Apoptotic (%) [9]: 62% | Population Fragmented Nuclei (%) [9]: 25% | Population Healthy Nuclei (%) [9]: 50% | Population Hoechst High Intensity Objects (%) [9]: 11% | Population Membrane Permeable-Phenotype (%) [9]: 34% | Population Mitochondria Different-Phenotype (%) [9]: 3% | Population Mitotic Cells (%) [9]: 37% | Population Normal (%) [9]: 88% | Population Pyknosed Nuclei (%) [9]: 23% | Population Tubulin-Different-Phenotype (%) [9]: 25% | Total Cell Count [9]: 129 | Population Apoptotic (%) [10]: 100% | Population Fragmented Nuclei (%) [10]: 36% | Population Healthy Nuclei (%) [10]: 61% | Population Hoechst High Intensity Objects (%) [10]: 17% | Population Membrane Permeable-Phenotype (%) [10]: 28% | Population Mitochondria Different-Phenotype (%) [10]: 2% | Population Mitotic Cells (%) [10]: 0% | Population Normal (%) [10]: 82% | Population Pyknosed Nuclei (%) [10]: 1% | Population Tubulin-Different-Phenotype (%) [10]: 20% | Total Cell Count [10]: 69 | Population Apoptotic (%) [11]: 43% | Population Fragmented Nuclei (%) [11]: 37% | Population Healthy Nuclei (%) [11]: 47% | Population Hoechst High Intensity Objects (%) [11]: 12% | Population Membrane Permeable-Phenotype (%) [11]: 11% | Population Mitochondria Different-Phenotype (%) [11]: 0% | Population Mitotic Cells (%) [11]: 56% | Population Normal (%) [11]: 87% | Population Pyknosed Nuclei (%) [11]: 14% | Population Tubulin-Different-Phenotype (%) [11]: 23% | Total Cell Count [11]: 123 | Population Apoptotic (%) [12]: 100% | Population Fragmented Nuclei (%) [12]: 36% | Population Healthy Nuclei (%) [12]: 57% | Population Hoechst High Intensity Objects (%) [12]: 13% | Population Membrane Permeable-Phenotype (%) [12]: 20% | Population Mitochondria Different-Phenotype (%) [12]: 3% | Population Mitotic Cells (%) [12]: 0% | Population Normal (%) [12]: 86% | Population Pyknosed Nuclei (%) [12]: 5% | Population Tubulin-Different-Phenotype (%) [12]: 27% | Total Cell Count [12]: 118
